Results collected from several papers.
Lines come from different studies, so protocols differ.
Target: Amine oxidase [flavin-containing] B (MAOB, Homo sapiens, UniProt P27338)
Read-out: enzyme activity
Action: inhibitor
Sequence (P27338 1-520, as in one of the studies): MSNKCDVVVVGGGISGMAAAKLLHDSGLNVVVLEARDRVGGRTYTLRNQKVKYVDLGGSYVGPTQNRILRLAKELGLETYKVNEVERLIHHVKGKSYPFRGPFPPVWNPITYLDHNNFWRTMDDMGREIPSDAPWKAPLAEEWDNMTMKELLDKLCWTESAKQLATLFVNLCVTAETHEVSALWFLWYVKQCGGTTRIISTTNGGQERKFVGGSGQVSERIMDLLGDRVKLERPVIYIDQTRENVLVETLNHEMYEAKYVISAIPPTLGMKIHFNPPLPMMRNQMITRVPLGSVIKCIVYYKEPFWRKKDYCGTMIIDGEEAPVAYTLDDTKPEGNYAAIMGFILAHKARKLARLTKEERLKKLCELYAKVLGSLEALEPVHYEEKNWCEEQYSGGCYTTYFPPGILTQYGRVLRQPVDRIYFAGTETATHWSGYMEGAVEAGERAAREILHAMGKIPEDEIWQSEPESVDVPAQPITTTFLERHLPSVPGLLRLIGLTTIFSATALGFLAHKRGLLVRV

c1ccc2[nH]c(-c3nc4ccccc4[nH]3)nc2c1 — IC50 (fluorescence): > 30000 nM
O=C(/C=C/c1ccc(O)cc1)c1ccc(O)cc1O — IC50: 510 nM
C#CCOc1ccc(/C=C/C(=O)N2CCc3ccccc3C2)cc1OC — IC50 (fluorescence): 540 nM
O=C(O)c1cc(O)c2c(c1)C(=O)c1cc(O)cc(O)c1C2=O — IC50: 31900 nM
CCn1c(-c2nc3cc(C(=O)N4CCC[C@@H](N)C4)cc(OC)c3n2C)cc2cccnc21 — IC50: 25100 nM
COC(=O)c1ccc(C(=O)OC)c(NC(=O)c2cc(Cl)ccc2O)c1 — IC50: > 1000 nM
c1ccc(Nc2nccc(-c3cccnc3)n2)cc1 — IC50 (fluorescence): 400 nM
O=C(c1ccc(O)cc1O)[C@H](O)[C@@H](O)c1ccc(O)cc1 — IC50: 29900 nM
COc1cccc(CNc2nc3ccc(C)cc3n3cnnc23)c1 — IC50 (fluorescence): 180 nM
O=c1c(O)c(-c2ccc(O)c(O)c2)oc2cc(O)ccc12 — IC50: > 100000 nM
COc1ccc(/C=C/C(=O)N2CCc3ccccc3C2)cc1OC — IC50 (fluorescence): 730 nM
O=C(Nc1ccc(Br)cc1)c1cc(Cl)ccc1O — IC50: 139 nM
O=c1cc(-c2ccc(O)cc2)oc2cc(O)c([C@@H]3O[C@H](CO)[C@@H](O)[C@H](O)[C@H]3O)c(O)c12 — IC50: 23200 nM
c1ccc(Nc2nccc(-c3ccco3)n2)cc1 — IC50 (fluorescence): 510 nM
O=c1cc(-c2ccc(O)cc2)oc2c([C@@H]3O[C@H](CO)[C@@H](O)[C@H](O)[C@H]3O)c(O)cc(O)c12 — IC50: 34100 nM
COc1cc(/C=C/C(=O)N2CCC(Cc3ccccc3)CC2)ccc1OC1CCCCC1 — IC50 (fluorescence): 560 nM
